What all share (format): functional, cell-based
Assay [1] can be described thus: Cytotoxicity against human H460 cells after 72 hrs by WST1 assay. Conditions: NCI-H460, 72 h. The essentials:
(§1)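 Cells were seeded the day before dosing at 0.5–1.7 × 10^3 cells/well in RPMI + 10% FBS. Compounds were dissolved in DMSO (stocks 100–200 mM) and tested at nine concentrations from 100 μM to 5 nM, in 4 replicates per dilution, with experiments repeated 1x or 2x. Exposure was 72 h at 37°C, 5% CO2, against a DMSO vehicle control. WST-1 was then added for 4 h and absorbance read at 450–690 nm.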

A further assay has as its system OVCAR-3. As to the kind of experiment: Cytotoxicity against human OVCAR3 cells after 72 hrs by WST1 assay. Conditions: OVCAR-3, 72 h. In short, it runs like this: as §1
The subject of another assay is MCF7. The assay can be described thus: Cytotoxicity against human MCF7 cells after 72 hrs by WST1 assay. Conditions: MCF7, 72 h. In short, it runs like this: as §1
In another assay the test system is A549. As to the kind of experiment: Cytotoxicity against human A549 cells after 72 hrs by WST1 assay. Conditions: A549, 72 h. The essentials:
as §1

For the next assay, the system named is PC-3. The assay can be described thus: Cytotoxicity against human PC3 cells after 72 hrs by WST1 assay. Conditions: PC-3, 72 h. The essentials: as §1
In a further assay the test system is MDA-MB-231. The assay can be described thus: Cytotoxicity against human MDA-MB-231 cells after 72 hrs by WST1 assay. Conditions: MDA-MB-231, 72 h. The essentials:
as §1

For the compound `COc1ccc(Cn2cnc3c4nc(=O)n(Cc5cccc(C(F)(F)F)c5)c-4ncnc32)cc1`, the IC50 in assay [1] amounted to 3100 nM; in the assay on OVCAR-3, 3680 nM; in the assay on MCF7, 4310 nM; in the assay on A549 it was 3190 nM; in the assay with PC-3 it was 8300 nM; in the assay with MDA-MB-231, 4610 nM.

Take `COc1ccc(Cn2cnc3c4nc(=O)n(Cc5ccc(Cl)cc5)c-4ncnc32)cc1`: the IC50 in assay [1] was found to be 850 nM; in the assay on OVCAR-3 it was 880 nM; in the assay on MCF7 it was 2380 nM; with A549, 780 nM; in the assay with PC-3 it was 920 nM; in the assay on MDA-MB-231 it was 970 nM.

With `COc1ccc(Cn2cnc3c4nc(=O)n(Cc5ccc(Br)cc5)c-4ncnc32)cc1`, the IC50 came to 570 nM in assay [1]; 1620 nM with OVCAR-3; 1020 nM in the assay on MCF7; 630 nM in the assay on A549; 980 nM with PC-3; 1160 nM in the assay with MDA-MB-231.

Consider `COc1ccc(Cn2cnc3c4nc(=O)n(Cc5cccc(F)c5)c-4ncnc32)cc1`, for which the IC50 was 1240 nM in assay [1]; 3180 nM in the assay with OVCAR-3; 1640 nM with MCF7; 1200 nM in the assay on A549; 1830 nM in the assay on PC-3; 2700 nM in the assay with MDA-MB-231.

Regarding `COc1ccc(Cn2cnc3c4nc(=O)n(Cc5ccc(F)c(F)c5)c-4ncnc32)cc1`, the IC50 stood at 740 nM in assay [1]; 2270 nM in the assay on OVCAR-3; 1750 nM in the assay on MCF7; 990 nM in the assay with A549; 1590 nM with PC-3; 1700 nM in the assay on MDA-MB-231.

Turning to `COc1ccc(Cn2cnc3c4nc(=O)n(Cc5cccc(Cl)c5)c-4ncnc32)cc1`, the IC50 was found to be 1000 nM in assay [1]; 1070 nM with OVCAR-3; 2490 nM with MCF7; 890 nM in the assay with A549; 970 nM in the assay on PC-3; 1150 nM in the assay on MDA-MB-231.

With `COc1ccc(Cn2cnc3c4nc(=O)n(Cc5cccc(Br)c5)c-4ncnc32)cc1`, the IC50 came out at 1170 nM in assay [1]; 1540 nM in the assay with OVCAR-3; 1850 nM with MCF7; 1370 nM with A549; 2570 nM in the assay with PC-3; 1530 nM in the assay on MDA-MB-231.

These data come from ChEMBL document CHEMBL2321841, “Structure-based drug design and potent anti-cancer activity of tricyclic 5:7:5-fused diimidazo[4,5-d:4',5'-f][1,3]diazepines” (Bioorg Med Chem, 2013).
